Measurements as given in ChEMBL document CHEMBL4699633, “Total Syntheses of Prenylated Isoflavones from Erythrina sacleuxii and Their Antibacterial Activity: 5-Deoxy-3'-prenylbiochanin A and Erysubin F” (J Nat Prod, 2020).
≈ marks a conversion by molar mass, not a printed value.

How the values were obtained:
[1] = system: Listeria monocytogenes; assay: Antibacterial activity against Listeria monocytogenes assessed as reduction in microbial growth measured every 5 mins for 24 hrs; type: functional
[2] = system: Staphylococcus aureus; assay: Antibacterial activity against methicilin-resistant Staphylococcus aureus ATCC 43300 assessed as reduction in microbial growth after 18 hrs by agar dilution method; type: functional
Outline: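 MRSA ATCC 43300 tested by standardized agar dilution. Compounds dissolved in DMSO and 2-fold serially diluted in solvent, then added to Mueller Hinton agar at 1% v/v DMSO final. Inoculum from overnight culture, photometrically adjusted. Plates incubated aerobically at 37 °C for 18 h. Vancomycin served as positive control. DMSO-only (1% v/v) plates served as negative control. Read-out was MIC.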

[3] = system: Plasmodium falciparum; assay: Antiplasmodial activity against chloroquine-resistant Plasmodium falciparum W2 by [3H]-hypoxanthine incorporation assay; type: functional, organism-based
[4] = system: Candida albicans; assay: Antifungal activity against Candida albicans ATCC 90028 assessed as reduction in microbial growth after 48 hrs by agar dilution method; type: functional
Outline: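 Agar dilution in yeast extract peptone dextrose (YPD) agar; compounds in DMSO, 2-fold serial dilutions added to medium (DMSO 1% v/v final). Inoculum from overnight culture, adjusted photometrically. Plates incubated at 30 °C for 48 h. Amphotericin B as positive control, DMSO-only plates as negative control.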

[5] = system: Salmonella enterica subsp. enterica; assay: Antibacterial activity against Salmonella enterica subsp.enterica NCTC 13349 assessed as reduction in microbial growth after 18 hrs by agar dilution method; type: functional
Outline: (§1)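 Agar dilution on Mueller Hinton agar; compounds dissolved in DMSO, 2-fold serial dilutions in solvent added to agar (DMSO 1% v/v final). Inocula from overnight cultures, adjusted photometrically. Plates incubated aerobically at 37 °C for 18 h. Vancomycin or ampicillin as positive controls, DMSO-only plates as negative controls.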

[6] = system: Plasmodium falciparum; assay: Antiplasmodial activity against chloroquine-sensitive Plasmodium falciparum D6 by [3H]-hypoxanthine incorporation assay; type: functional, organism-based
[7] = system: Escherichia coli; assay: Antibacterial activity against Escherichia coli ATCC 25922 assessed as reduction in microbial growth after 18 hrs by agar dilution method; type: functional; outline: as §1
[8] = system: Staphylococcus aureus; assay: Antibacterial activity against methicillin-resistant Staphylococcus aureus assessed as reduction in microbial growth after 24 hrs by two-fold serial dilution method; type: functional
[9] = system: Mycobacterium tuberculosis; assay: Antimycobacterial activity against Mycobacterium tuberculosis; type: functional

SMILES	MIC [1]	MIC [2]	MIC [4]	MIC [5]	MIC [7]	also measured
CC(C)=CCc1c(O)cc(O)c2c(=O)c(-c3ccc(O)cc3)coc12	> 148 µM	–	–	–	–	–
COc1ccc(-c2coc3cc(O)ccc3c2=O)cc1CC=C(C)C	–	> 155 µM	> 95.1 µM	> 190 µM	> 95.1 µM	IC50 [3]: 20 µM; IC50 [6]: 20 µM
CC(C)=CCc1cc(-c2cc(=O)c3ccc(O)c(CC=C(C)C)c3o2)ccc1O	–	20.5 µM	> 82 µM	> 82 µM	> 82 µM	–
C[C@@H]1[C@H](O)[C@@H](C)/C=C/C=C/C=C/C=C/C=C/C=C/C=C/[C@H](O[C@@H]2O[C@H](C)[C@@H](O)[C@H](N)[C@@H]2O)C[C@@H]2O[C@](O)(C[C@@H](O)C[C@@H](O)[C@H](O)CC[C@@H](O)C[C@@H](O)CC(=O)O[C@H]1C)C[C@H](O)[C@H]2C(=O)O [AMPHOTERICIN B]	–	–	0.5 µM	–	–	–
CC1(C)S[C@@H]2[C@H](NC(=O)[C@H](N)c3ccccc3)C(=O)N2[C@H]1C(=O)O [AMPICILLIN]	–	–	–	11.4 µM	11.4 µM	–
CC(C)=CCc1cc(-c2coc3cc(O)cc(O)c3c2=O)ccc1O [CORYLIN]	59.1 µM	–	–	–	–	–
CC(C)=CCc1cc(-c2coc3c(CC=C(C)C)c(O)ccc3c2=O)ccc1O [ERYSUBIN F]	–	15.4 µM	> 82 µM	> 82 µM	> 82 µM	MIC [8]: 256 µM; MIC [9]: 32 µM (≈ 12.5 µg/mL)
CN[C@H](CC(C)C)C(=O)N[C@H]1C(=O)N[C@@H](CC(N)=O)C(=O)N[C@H]2C(=O)N[C@H]3C(=O)N[C@H](C(=O)N[C@H](C(=O)O)c4cc(O)cc(O)c4-c4cc3ccc4O)[C@H](O)c3ccc(c(Cl)c3)Oc3cc2cc(c3O[C@@H]2O[C@H](CO)[C@@H](O)[C@H](O)[C@H]2O[C@H]2C[C@](C)(N)[C@H](O)[C@H](C)O2)Oc2ccc(cc2Cl)[C@H]1O [VANCOMYCIN]	–	0.5 µM	–	–	–	–
CC(C)=CCc1c(O)cc2occ(-c3ccc(O)cc3)c(=O)c2c1O [WIGHTEONE]	29.6 µM	–	–	–	–	–
